Calls of active or inactive are those of the source. No cut-off for these calls is given here.
What was measured:
[1] = test system: Pseudomonas aeruginosa; test: Downregulation of sdhB gene expression in Pseudomonas aeruginosa PAO1 assessed as fold decrease at 25 ug/ml by RT-qPCR analysis; assay type: functional; details: dose 25 µg/ml
[2] = test system: Pseudomonas aeruginosa; test: Downregulation of rhlR gene expression in Pseudomonas aeruginosa PAO1 assessed as fold decrease at 25 ug/ml by RT-qPCR analysis; assay type: functional; details: dose 25 µg/ml
[3] = test system: Pseudomonas aeruginosa; test: Downregulation of rhlI gene expression in Pseudomonas aeruginosa PAO1 assessed as fold decrease at 25 ug/ml by RT-qPCR analysis; assay type: functional; details: dose 25 µg/ml
[4] = test system: Pseudomonas aeruginosa; test: Downregulation of lasI gene expression in Pseudomonas aeruginosa PAO1 assessed as fold decrease at 25 ug/ml by RT-qPCR analysis; assay type: functional; details: dose 25 µg/ml
[5] = test system: Pseudomonas aeruginosa; test: Downregulation of lasR gene expression in Pseudomonas aeruginosa PAO1 assessed as fold decrease at 25 ug/ml by RT-qPCR analysis; assay type: functional; details: dose 25 µg/ml
[6] = Inhibition of quorum sensing system in Pseudomonas aeruginosa PAO1
Method in brief: (§1)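 Plate screen. CV026 grown overnight in LB with 50 μg ml−1 kanamycin; 15 μl seeded into 15 ml LB agar (1.0% agarose) containing 20 μM C4-HSL. PAO1 plates run in parallel. Test colonies inoculated by toothpick, incubated overnight at 37 °C. Ring of colourless viable cells around the colony scored as inhibition.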

[7] = Inhibition of quorum sensing system in Chromobacterium violaceum CV026; method in brief: as §1
[8] = test system: Pseudomonas aeruginosa; test: Inhibition of biofilm formation in Pseudomonas aeruginosa PAO1 at 1/2 times MIC incubated for 24 hrs crystal violet staining based SEM assay; assay type: functional
[9] = test system: Pseudomonas aeruginosa; test: Inhibition of pyocyanin production in Pseudomonas aeruginosa PAO1 at 1/2 time MIC incubated for 18 hrs; assay type: functional
Method in brief: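 Overnight PAO1 in LB diluted to OD600 = 0.05, subcultured 5–7 h to mid-log, rediluted to OD600 = 0.05. 5 mL with compound grown 18 h at 37 °C, 200 rpm. Supernatant extracted with 3 mL chloroform, back-extracted into 0.2 M HCl, absorbance at 520 nm.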

[10] = test system: Pseudomonas aeruginosa; test: Inhibition of rhamnolipid production in Pseudomonas aeruginosa PAO1 at 1/2 to 1/4 times MIC by orcinol method; assay type: functional, organism-based
Method in brief: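 Overnight PAO1 diluted 1:100 into LB with compound, 37 °C, 180 rpm; DMSO control. Supernatant (100 μL) mixed with 900 μL 0.19% orcinol in 53% H2SO4, heated 30 min at 80 °C, cooled, read at 421 nm.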

[11] = test system: Pseudomonas aeruginosa; test: Antibacterial activity against Pseudomonas aeruginosa PAO1 assessed as bacterial growth inhibition at 6.25 to 25 ug/ml by serial dilution method; assay type: functional, organism-based; details: dose 6.25-25 µg/ml
Method in brief: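 PAO1 in LB, 37 °C. MIC by CLSI 2-fold serial dilution in Mueller–Hinton broth, inoculum 1–5 × 10^5 CFU mL−1, DMSO stocks. Growth curves: overnight culture diluted to OD600 = 0.05, subcultured to mid-log, rediluted to OD600 = 0.05, 3 mL with compound; OD620 read at 1, 3, 5, 7, 9, 11 and 24 h at 37 °C; DMSO negative control.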

[12] = Inhibition of quorum sensing system in Pseudomonas aeruginosa PAO1 assessed as reduction in C4-HSL level at 25 ug/ml incubated for 24 hrs by LC-MS/MS method; details: dose 25.0 µg/ml
[13] = Inhibition of quorum sensing system in Pseudomonas aeruginosa PAO1 assessed as reduction in 3-oxo-C12-HSL level at 25 ug/ml incubated for 24 hrs by LC-MS/MS method; details: dose 25.0 µg/ml
[14] = Inhibition of quorum sensing system in Pseudomonas aeruginosa PAO1 assessed as reduction in 3-oxo-C12-HSL level at 12.5 ug/ml incubated for 24 hrs by LC-MS/MS method; details: dose 12.5 µg/ml
[15] = test system: Pseudomonas aeruginosa; test: Inhibition of biofilm formation in Pseudomonas aeruginosa PAO1 at 25 ug/ml incubated for 24 hrs crystal violet staining based assay; assay type: functional
Method in brief: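 PAO1 grown statically for 24 h in LB ± compound in 24-well plates. Planktonic cells removed; attached cells stained with 0.05% crystal violet, rinsed, dissolved in 95% ethanol, read at OD570. DMSO negative, resveratrol positive control; SD from three independent experiments.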

[16] = test system: Pseudomonas aeruginosa; test: Inhibition of biofilm formation in Pseudomonas aeruginosa PAO1 assessed as reduction in biofilm by measuring scattered appearance at 25 ug/ml incubated for 24 hrs by scanning electron microscopic assay; assay type: functional, organism-based; details: dose 25.0 µg/ml
Method in brief: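 PAO1 biofilms on coverslips treated with compound at 6.25, 12.5 or 25 μg mL−1 or DMSO. Coverslips PBS-washed, fixed in 2.5% glutaraldehyde, ethanol-dehydrated, freeze-dried, gold-coated and imaged by SEM.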

[17] = test system: Pseudomonas aeruginosa; test: Induction of biofilm eradication in Pseudomonas aeruginosa PAO1 at 12.5 ug/ml by crystal violet staining based assay; assay type: functional; details: dose 12.5 µg/ml
Method in brief: (§2)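 PAO1 biofilms grown overnight at 37 °C in LB in 24-well plates, washed with PBS, then fresh LB with compound added and grown overnight again. Washed, methanol-fixed, crystal violet stained, ethanol solubilised, read at OD570. DMSO negative, resveratrol positive control.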

[18] = test system: Pseudomonas aeruginosa; test: Induction of biofilm eradication in Pseudomonas aeruginosa PAO1 at 25 ug/ml by crystal violet staining based assay; assay type: functional; details: dose 25 µg/ml; method in brief: as §2
[19] = test system: Pseudomonas aeruginosa; test: Anti-virulence effect in Pseudomonas aeruginosa PAO1 assessed as decrease in protease level at 25 ug/ml; assay type: functional; parameters: scale not given: the % may be the effect or the level left; details: dose 25 µg/ml
Method in brief: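 Overnight PAO1 culture diluted 1:100 into LB with compound (6.25–25 μg mL−1), grown at 37 °C and 180 rpm; DMSO and RSV (25 μg mL−1) as controls. Culture supernatant mixed with 2% azocasein in 1 M Tris–HCl pH 8.0 for 15 min at 37 °C. Reaction stopped with 10% TCA, centrifuged, NaOH added, read at OD440.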

[20] = test system: Pseudomonas aeruginosa; test: Anti-virulence effect in Pseudomonas aeruginosa PAO1 assessed as inhibition of pyocyanin production; assay type: functional, organism-based
Method in brief: (§3)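 Overnight PAO1 culture in LB at 37 °C, diluted to OD600 0.05 and subcultured 5–7 h to mid-log phase, then re-diluted to OD600 0.05. Grown 18 h at 37 °C and 200 rpm with compound (6.25, 12.5, 25 μg mL−1) or DMSO. Supernatant extracted into chloroform, back-extracted into 0.2 M HCl, read at 520 nm.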

[21] = test system: Pseudomonas aeruginosa; test: Anti-virulence effect in Pseudomonas aeruginosa PAO1 assessed as inhibition of pyocyanin production at 25 ug/ml; assay type: functional; parameters: scale not given: the % may be the effect or the level left; details: dose 25 µg/ml; method in brief: as §3
[22] = test system: Pseudomonas aeruginosa; test: Anti-virulence effect in Pseudomonas aeruginosa PAO1 assessed as inhibition of pyocyanin production at 12.5 ug/ml; assay type: functional; parameters: scale not given: the % may be the effect or the level left; details: dose 12.5 µg/ml; method in brief: as §3
[23] = test system: Pseudomonas aeruginosa; test: Anti-virulence effect in Pseudomonas aeruginosa PAO1 assessed as inhibition of rhamnolipid production at 25 ug/ml; assay type: functional; parameters: scale not given: the % may be the effect or the level left; details: dose 25 µg/ml
Method in brief: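 PAO1 culture supernatant from growth with compound (6.25–25 μg mL−1) at 37 °C and 180 rpm, or with DMSO or RSV (25 μg mL−1) as controls. Orcinol assay: 100 μL sample plus 0.19% orcinol in 53% H2SO4, heated 30 min at 80 °C, cooled, read at 421 nm. At least three experiments in triplicate.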

[24] = test system: HEK-293T; test: Cytotoxicity against human HEK293T cells by CCK8 assay; assay type: functional, cell-based
Method in brief: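 HEK293T cell viability by CCK-8; IC50 determined.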

[25] = test system: Erythrocyte; test: Cytotoxicity against mouse RBC at 100 to 1024 ug/ml; assay type: toxicity, cell-based; details: dose 100-1024 µg/ml

With `Cc1cccc(C#N)c1Cc1c[nH]c2ccccc12` the “fold change (FC)” value [1] was 2.87, the “fold change (FC)” value [2] was 9.71 and the “fold change (FC)” value [3] was 7.3. The “fold change (FC)” value [4] was 5, the “fold change (FC)” value [5] was 4.42 and the inhibition [6] was “Active; Strong Inhibition Observed”. For the same compound, the inhibition [7] was “Active; Showed Higher Activity”, the “inhibition (INH)” value [8] was 52% and the “inhibition (INH)” value [9] was 64%. The inhibition [10] was “Active”, the Activity [11] was “inactive” and the inhibition [12] was 51%. It also gave an inhibition [13] of 60%, an inhibition [14] of 72% and an inhibition at 25 µg/mL [15] of 70%. The inhibition [16] was “Active”, the Activity [17] was 50% and the Activity [18] was 57%. For the same compound, the Activity [19] was 51%, the Activity [20] was “Dose-dependent-effect” and the Activity [21] was 73%. For the same compound, the Activity [22] was 57%, the Activity [23] was 23% and the IC50 [24] was 59 µM. For the same compound, the Activity [25] was “Toxic”.
